Activity calls are given as the source filed them. No cut-off for these calls is given here.
How the values were obtained:
Rattus norvegicus [1] = test: (§1) Antiarthritic effect in Lewis rat adjuvant-induced arthritis model lymph node cells restimulated with sonicated Mtb post isolation assessed as reduction in MCP1 production at 200 ug, ip starting from arthritis onset and continued uninterrupted until study end by cytokine multiplex assay; format: functional, organism-based
Method in brief: (§2)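 Male Lewis rats were immunized s.c. with heat-killed Mtb H37Ra (1.5 mg/rat) in mineral oil. From arthritis onset they received 200 μg/rat i.p. daily (DMSO stock diluted in PBS); controls got 1.2% DMSO in PBS. On d 18, draining lymph node or synovial-infiltrating cells were cultured at 1.5 × 10^6/well in 2% FBS medium ± sonicated Mtb (10 μg/ml) for 24 h. Supernatants were analysed by multiplex.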

Rattus norvegicus [2] = test: Antiarthritic effect in Lewis rat adjuvant-induced arthritis model spleen adherent cells restimulated with sonicated Mtb post isolation assessed as reduction in CCR3 expression at 200 ug, ip starting from arthritis onset and continued uninterrupted until study end by qPCR; format: functional, organism-based
Method in brief: (§3)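 From onset of Mtb-induced arthritis, rats received 200 μg/rat i.p. daily or vehicle. Spleen adherent cells harvested on d 18 (1.5–2.0 × 10^6 cells/well) were cultured in medium or with sonicated Mtb (10 μg/ml) for 24 h. Receptor mRNA was quantified by qPCR after TRIzol RNA isolation and cDNA synthesis, normalized to HGPRT and reported as relative message.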

Rattus norvegicus [3] = species on record: Rattus norvegicus; test: Antiarthritic effect in IL-1beta-stimulatedspleen adherent cells isolated from Lewis rat adjuvant-induced arthritis model assessed as reduction in MCP1 production pre-incubated with compound for 30 mins before stimulation with IL-1beta for 48 hrs by multiplex assay; format: functional, tissue-based; details: Spleen
Rattus norvegicus [4] = test: Antiarthritic effect in Lewis rat adjuvant-induced arthritis model spleen adherent cells restimulated with sonicated Mtb post isolation assessed as reduction in GRO/KC production at 200 ug, ip starting from arthritis onset and continued uninterrupted until study end by cytokine multiplex assay; format: functional, organism-based
Method in brief: (§4)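 Mtb-immunized male Lewis rats were dosed 200 μg/rat i.p. daily from arthritis onset (vehicle: 1.2% DMSO/PBS). Spleen adherent cells were prepared on d 18, plated at 1.5 × 10^6/well in 2% FBS medium and restimulated with sonicated Mtb (10 μg/ml) for 24 h. Supernatant chemokines and cytokines were measured by Luminex multiplex. Mean ± SD of triplicates from 4–5 rats.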

Rattus norvegicus [5] = test: as §1, with “synovial infiltrating” for “lymph node”, “TNFalpha” for “MCP1”; format: functional, organism-based; method in brief: as §2
Rattus norvegicus [6] = species on record: Rattus norvegicus; test: Antiarthritic effect in IL-1beta-stimulatedspleen adherent cells isolated from Lewis rat adjuvant-induced arthritis model assessed as reduction in RANTES production pre-incubated with compound for 30 mins before stimulation with IL-1beta for 48 hrs by multiplex assay; format: functional, tissue-based; details: Spleen
Rattus norvegicus [7] = species on record: Rattus norvegicus; test: Antiarthritic effect in IL-1beta-stimulatedspleen adherent cells isolated from Lewis rat adjuvant-induced arthritis model assessed as reduction in GRO/KC production pre-incubated with compound for 30 mins before stimulation with IL-1beta for 48 hrs by multiplex assay; format: functional, tissue-based; details: Spleen
Rattus norvegicus [8] = test: Antiarthritic effect in Lewis rat adjuvant-induced arthritis model spleen adherent cells restimulated with sonicated Mtb post isolation assessed as reduction in CXCR1 expression at 200 ug, ip starting from arthritis onset and continued uninterrupted until study end by qPCR analysis; format: functional, organism-based; method in brief: as §3
Rattus norvegicus [9] = test: (§5) Antiarthritic effect in Lewis rat adjuvant-induced arthritis model synovial infiltrating cells restimulated with sonicated Mtb post isolation assessed as reduction in RANTES production at 200 ug, ip starting from arthritis onset and continued uninterrupted until study end by cytokine multiplex assay; format: functional, organism-based; method in brief: as §2
Rattus norvegicus [10] = test: Antiarthritic effect in Lewis rat adjuvant-induced arthritis model serum assessed as reduction in IL-1beta production at 200 ug, ip starting from arthritis onset and continued uninterrupted until study end by cytokine multiplex assay; format: functional, organism-based
Method in brief: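 Arthritic Lewis rats (Mtb 1.5 mg s.c. in mineral oil) were given 200 μg/rat i.p. daily from onset until the day before harvest; controls received DMSO/PBS vehicle. On d 18, blood was taken by cardiac puncture after euthanasia and serum stored at −80 °C. Serum pooled from 4 rats was assayed in triplicate by multiplex.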

Rattus norvegicus [11] = test: Antiarthritic effect in Lewis rat adjuvant-induced arthritis model spleen adherent cells restimulated with sonicated Mtb post isolation assessed as reduction in MIP-1alpha production at 200 ug, ip starting from arthritis onset and continued uninterrupted until study end by cytokine multiplex assay; format: functional, organism-based; method in brief: as §4
Rattus norvegicus [12] = test: Increase in CCR1 expression in Lewis rat adjuvant-induced arthritis model spleen adherent cells restimulated with sonicated Mtb post isolation at 200 ug, ip starting from arthritis onset and continued uninterrupted until study end by qPCR relative baseline expression; format: functional, organism-based; method in brief: as §3
Rattus norvegicus [13] = test: as §5, with “MIP-1alpha” for “RANTES”; format: functional, organism-based; method in brief: as §2
Rattus norvegicus [14] = species on record: Rattus norvegicus; test: Antiarthritic effect in sonicated Mtb-stimulated spleen adherent cells isolated from Lewis rat adjuvant-induced arthritis model assessed as reduction in GRO/KC production pre-incubated with compound for 30 mins before stimulation with sonicated-Mtb for 48 hrs by multiplex assay; format: functional, tissue-based
Rattus norvegicus [15] = species on record: Rattus norvegicus; test: Increase in CCR1 expression in sonicated Mtb-stimulated spleen adherent cells isolated from Lewis rat adjuvant-induced arthritis model pre-incubated with compound before stimulation with sonicated Mtb for 24 hrs by qPCR; format: functional, tissue-based
Method in brief: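 Spleen adherent cells (1.5–2.0 × 10^6 cells/well) came from an untreated arthritic Lewis rat. They were restimulated 24 h with sonicated Mtb (10 μg/ml) with or without compound at 0.1 and 0.3 μM. CCR1 mRNA was measured by qPCR, normalized to HPRT and expressed as relative message.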

Rattus norvegicus [16] = test: Antiarthritic effect in Lewis rat adjuvant-induced arthritis model lymph node cells restimulated with sonicated Mtb post isolation assessed as reduction in TNFalpha production at 200 ug, ip starting from arthritis onset and continued uninterrupted until study end by cytokine multiplex assay; format: functional, organism-based; method in brief: as §2
[17] = Increase in CCR1 protein surface expression in sonicated Mtb-stimulated spleen adherent cells isolated Inhibition of cell migration of RANTES-stimulated spleen adherent cells isolated from Lewis rat adjuvant-induced arthritis model at 0. 3 uM by Transwell cell migration assay; format: functional
Method in brief: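 Transwell assay with 8-μm polycarbonate inserts. Spleen adherent cells (1 × 10^6) from arthritic rats were placed in the upper chamber; the lower chamber held serum-free RPMI with RANTES (50 ng/ml) ± compound (0.1, 0.3 μM). Cells migrated 24 h at 37 °C, 5% CO2. Lower-surface cells were fixed in 4% formaldehyde, DAPI-stained, imaged at 10× and counted by image analysis. RANTES alone was set as 100%.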

Rattus norvegicus [18] = species on record: Rattus norvegicus; test: Antiarthritic effect in sonicated Mtb-stimulated spleen adherent cells isolated from Lewis rat adjuvant-induced arthritis model assessed as reduction in RANTES production pre-incubated with compound for 30 mins before stimulation with sonicated-Mtb for 48 hrs by multiplex assay; format: functional, tissue-based
Rattus norvegicus [19] = species on record: Rattus norvegicus; test: Antiarthritic effect in IL-1beta-stimulatedspleen adherent cells isolated from Lewis rat adjuvant-induced arthritis model assessed as reduction in MIP-1alpha production pre-incubated with compound for 30 mins before stimulation with IL-1beta for 48 hrs by multiplex assay; format: functional, tissue-based; details: Spleen
Rattus norvegicus [20] = test: Antiarthritic effect in Lewis rat adjuvant-induced arthritis model synovial infiltrating cells restimulated with sonicated Mtb post isolation assessed as reduction in GRO/KC production at 200 ug, ip starting from arthritis onset and continued uninterrupted until study end by cytokine multiplex assay; format: functional, organism-based; method in brief: as §2
Rattus norvegicus [21] = species on record: Rattus norvegicus; test: Antiarthritic effect in sonicated Mtb-stimulated spleen adherent cells isolated from Lewis rat adjuvant-induced arthritis model assessed as reduction in MCP1 production pre-incubated with compound for 30 mins before stimulation with sonicated-Mtb for 48 hrs by multiplex assay; format: functional, tissue-based

Which Activity (Rattus norvegicus [1]) does the source give for `CC1=C(O)C(=O)C=C2C1=CC=C1[C@@]2(C)CC[C@@]2(C)[C@@H]3C[C@](C)(C(=O)O)CC[C@]3(C)CC[C@]12C` [CELASTROL] here?
Its Activity is “inactive”.

What about the Activity (Rattus norvegicus [2]) of the same compound?
Its Activity is “Active”.

What about the Activity (Rattus norvegicus [3]) of the same compound?
The Activity was “Dose-dependent effect”.

And the Activity (Rattus norvegicus [4])?
The Activity was “Active”.

What about the Activity (Rattus norvegicus [5]) of the same compound?
Its Activity is “inactive”.

What about the Activity (Rattus norvegicus [6]) of the same compound?
The Activity was “Dose-dependent effect”.

What about the Activity (Rattus norvegicus [7]) of the same compound?
Its Activity is “Dose-dependent effect”.

What about the Activity (Rattus norvegicus [8]) of the same compound?
The Activity was “Active”.

What about the Activity (Rattus norvegicus [9]) of the same compound?
Its Activity is “inactive”.

And the Activity (Rattus norvegicus [10])?
The Activity was “Active”.

And the Activity (Rattus norvegicus [11])?
Its Activity is “inactive”.

And the Activity (Rattus norvegicus [12])?
Its Activity is “Active”.

And the Activity (Rattus norvegicus [13])?
The Activity was “inactive”.

What about the Activity (Rattus norvegicus [14]) of the same compound?
The Activity was “Dose-dependent effect”.

And the Activity (Rattus norvegicus [15])?
Its Activity is “Dose-dependent effect”.

What about the Activity (Rattus norvegicus [16]) of the same compound?
The Activity was “inactive”.

What about the “inhibition (INH)” value [17] of the same compound?
Its value is 63%.

What about the Activity (Rattus norvegicus [18]) of the same compound?
The Activity was “Dose-dependent effect”.

And the Activity (Rattus norvegicus [19])?
Its Activity is “Dose-dependent effect”.

And the Activity (Rattus norvegicus [20])?
Its Activity is “inactive”.

What about the Activity (Rattus norvegicus [21]) of the same compound?
The Activity was “Dose-dependent effect”.

— ChEMBL document CHEMBL2086325, “Suppression of autoimmune arthritis by Celastrus-derived Celastrol through modulation of pro-inflammatory chemokines” (Bioorg Med Chem, 2012)
